ChEMBL document CHEMBL3864174, “Scaffold-Hopping of Aurones: 2-Arylideneimidazo[1,2-a]pyridinones as Topoisomerase IIα-Inhibiting Anticancer Agents” (ACS Med Chem Lett, 2016)
pIC50: −log10 of the molar value. Activity calls are given as the source filed them. The calls are words filed in the database; no cut-off is given here.

What was measured:
[1] = target: DNA topoisomerase 2-alpha (Homo sapiens) (UniProt P11388); assay: Inhibition of human Topo2alpha-mediated kDNA decatenation at 100 uM after 30 mins by SDS-based agarose gel electrophoresis
[2] = system: MCF7; assay: Cytotoxicity against human MCF7 cells assessed as reduction in colony formation after 48 hrs by crystal violet-staining based assay; format: functional, cell-based
[3] = (§1) Cytotoxicity against HEK293T cells assessed as reduction in colony formation after 48 hrs by crystal violet-staining based assay; format: functional; details: Homo sapiens, HEK-293T, read-out: LC50 (the source's name)
[4] = Cytotoxicity against African green monkey Vero cells assessed as cells growth inhibition after 48 hrs by MTT assay; format: toxicity, cell-based, Chlorocebus sabaeus; details: for IC50 at 48 h: African green monkey (Chlorocebus sabaeus), Vero cells; for Activity: chlorocebus sabaeus, vero, 48 h
Summary of the method: (§2)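 MTT colorimetric assay. HEK-293T (kidney line) and VERO cells were tested, and the IC50 was taken as the concentration giving 50% growth inhibition.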

[5] = Cytotoxicity against African green monkey Vero cells assessed as reduction in colony formation after 48 hrs by crystal violet-staining based assay; format: toxicity, cell-based; details: chlorocebus sabaeus; for CC50 at 48 h: Vero cells, read-out: LC50; for Activity: vero, 48 h
[6] = (§3) Cytotoxicity against HEK293T cells assessed as cells growth inhibition after 48 hrs by MTT assay; format: functional, cell-based; details: Homo sapiens, HEK-293T; summary of the method: as §2
[7] = Cytotoxicity against human MDA-MB-231 cells assessed as reduction in cell viability after 48 hrs by MTT assay; format: functional, cell-based; details: MDA-MB-231, 48 h
[8] = system: HEK-293T; assay: as §1; format: functional; details: Homo sapiens
[9] = system: MCF7; assay: Cytotoxicity against human MCF7 cells assessed as cells growth inhibition after 48 hrs by MTT assay; format: functional, cell-based
[10] = Cytotoxicity against human MDA-MB-468 cells assessed as reduction in cell viability after 48 hrs by MTT assay; format: functional, cell-based; details: MDA-MB-468, 48 h
[11] = system: HEK-293T; assay: as §3; format: functional, cell-based; details: Homo sapiens; summary of the method: as §2
[12] = Inhibition of tubulin polymerization in human MCF7 cells assessed as suppression of protein assembly after 15 mins by spectrophotometric analysis; format: cell-based
[13] = Cell cycle arrest in human MCF7 cells assessed as accumulation at G0 phase at 2000 nM after 48 hrs by propidium iodide-staining based FACS analysis; format: functional
[14] = Cell cycle arrest in human MCF7 cells assessed as accumulation at G2/M phase at 2000 nM after 48 hrs by propidium iodide-staining based FACS analysis; format: functional

Sequence of DNA topoisomerase 2-alpha (Homo sapiens) (P11388 whole entry): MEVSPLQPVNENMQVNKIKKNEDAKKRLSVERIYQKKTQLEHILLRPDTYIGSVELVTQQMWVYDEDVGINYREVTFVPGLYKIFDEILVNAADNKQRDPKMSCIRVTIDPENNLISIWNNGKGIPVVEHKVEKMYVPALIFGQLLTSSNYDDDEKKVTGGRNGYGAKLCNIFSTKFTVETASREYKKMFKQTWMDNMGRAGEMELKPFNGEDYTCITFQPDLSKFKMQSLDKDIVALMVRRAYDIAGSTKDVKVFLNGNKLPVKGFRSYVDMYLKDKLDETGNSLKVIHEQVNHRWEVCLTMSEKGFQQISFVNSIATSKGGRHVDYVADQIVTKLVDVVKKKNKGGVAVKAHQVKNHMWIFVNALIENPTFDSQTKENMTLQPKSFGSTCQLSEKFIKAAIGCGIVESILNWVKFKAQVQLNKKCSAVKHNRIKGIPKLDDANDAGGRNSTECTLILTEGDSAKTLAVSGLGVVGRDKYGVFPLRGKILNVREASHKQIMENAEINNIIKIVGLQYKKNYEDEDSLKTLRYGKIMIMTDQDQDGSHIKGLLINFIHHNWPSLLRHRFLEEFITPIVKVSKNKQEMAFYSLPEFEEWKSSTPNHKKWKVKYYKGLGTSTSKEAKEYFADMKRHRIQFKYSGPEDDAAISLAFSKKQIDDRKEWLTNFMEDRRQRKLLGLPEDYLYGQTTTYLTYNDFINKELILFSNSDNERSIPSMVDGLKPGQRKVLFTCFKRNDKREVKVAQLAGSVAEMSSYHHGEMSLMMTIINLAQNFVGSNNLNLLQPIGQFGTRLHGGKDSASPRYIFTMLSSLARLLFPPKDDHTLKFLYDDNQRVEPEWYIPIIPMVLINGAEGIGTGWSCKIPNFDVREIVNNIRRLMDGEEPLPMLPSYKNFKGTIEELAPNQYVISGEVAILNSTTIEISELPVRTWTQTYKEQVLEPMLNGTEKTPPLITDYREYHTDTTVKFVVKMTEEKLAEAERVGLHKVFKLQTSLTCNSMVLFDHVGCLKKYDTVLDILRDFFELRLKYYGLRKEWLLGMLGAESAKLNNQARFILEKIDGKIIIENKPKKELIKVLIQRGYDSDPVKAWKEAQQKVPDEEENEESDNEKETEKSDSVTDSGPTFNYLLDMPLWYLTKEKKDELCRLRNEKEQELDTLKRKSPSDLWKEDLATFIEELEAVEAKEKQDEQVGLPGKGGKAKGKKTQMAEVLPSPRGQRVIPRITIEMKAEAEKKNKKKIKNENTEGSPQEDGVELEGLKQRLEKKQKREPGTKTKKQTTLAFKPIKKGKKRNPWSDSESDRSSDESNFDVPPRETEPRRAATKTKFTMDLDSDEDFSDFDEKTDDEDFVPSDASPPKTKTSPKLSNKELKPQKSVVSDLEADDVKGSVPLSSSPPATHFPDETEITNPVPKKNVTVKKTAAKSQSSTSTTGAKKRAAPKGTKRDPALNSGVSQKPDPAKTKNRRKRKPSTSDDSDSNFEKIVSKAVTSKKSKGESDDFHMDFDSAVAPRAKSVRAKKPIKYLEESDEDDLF

Structure (SMILES)	inhibition [1]	Activity [2]	CC50 [3] [µM]	IC50 at 48 h [4] [µM]	CC50 at 48 h [5] [µM]	pIC50 [6]	other results
CN(C)c1ccc(/C=C2\N=C3C=CC=CN3C2=O)cc1	Active						
O=C1/C(=C/c2ccc(O)cc2)N=C2C=CC=CN12		Active	0.05	1.5	1.5	7.40	
O=C1/C(=C/c2ccc(Cl)cc2)N=C2C=CC(Cl)=CN12	Active	Active	0.04	1.5	1.5	7.35	
COc1ccc(OC)c(/C=C2\N=C3C=CC=CN3C2=O)c1	Active	Active	0.06	1.5	1.5	6.82	
COc1cc([C@@H]2c3cc4c(cc3[C@@H](O[C@@H]3O[C@@H]5CO[C@@H](C)O[C@H]5[C@H](O)[C@H]3O)[C@H]3COC(=O)[C@H]23)OCO4)cc(OC)c1O [ETOPOSIDE]	Active			50		4.66	
COc1cccc(/C=C2\N=C3C=CC=CN3C2=O)c1	Active	Active	0.075	1.5	1.5	7.10	
O=C1/C(=C/c2ccc(Br)cc2)Oc2ccccc21	Active	Dose-dependent effect		2.4		6.05	pIC50 [7]: 6.08 to 6.22; Activity [8]: Dose-dependent effect; Activity [4]: Dose-dependent effect; growth inhibition (GI) [9]: Dose-dependent effect; Activity [5]: Dose-dependent effect; pIC50 [10]: 6.08 to 6.22; growth inhibition (GI) [11]: Dose-dependent effect
O=C1/C(=C/c2ccc(Cl)cc2)N=C2C=CC=CN12	Active	Active	0.04	0.2	1.5	7.52	
CC1=CN2C(=O)/C(=C/c3ccc(Cl)cc3)N=C2C=C1	Active						
O=C1/C(=C/c2ccc(Cl)cc2)N=C2C=CC(Br)=CN12	Active						
COc1ccc(/C=C2\Oc3ccccc3C2=O)cc1 [4'-METHOXY-AURONE]	Active	Dose-dependent effect		2.5		6.15	pIC50 [7]: 6.08 to 6.22; Activity [8]: Dose-dependent effect; Activity [4]: Dose-dependent effect; growth inhibition (GI) [9]: Dose-dependent effect; Activity [5]: Dose-dependent effect; pIC50 [10]: 6.08 to 6.22; growth inhibition (GI) [11]: Dose-dependent effect
COc1ccc(/C=C2\N=C3C=CC(Cl)=CN3C2=O)cc1		Active	0.04	1.5	1.5	7.10	
COc1cc(/C=C2\N=C3C=CC=CN3C2=O)cc(OC)c1OC		Active	0.055	0.2	1	8.00	
COc1ccc(/C=C\c2cc(OC)c(OC)c(OC)c2)cc1O [COMBRETASTATIN A4]							pIC50 [12]: 5.60; Activity [13]: Active; Activity [14]: Active
O=C1/C(=C/c2ccc(Cl)cc2)N=C2C(Br)=CC(Br)=CN12	Active						
